Test results from the EternaBench riboswitch data.

System: MS2 coat protein
Assay: apparent Kd, MS2 coat protein; higher = weaker binding; RNA-MaP array; FMN 200 µM where present
How it was run: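 Designs on Illumina sequencing-chip clusters, transcribed by stalled E. coli RNA polymerase, were exposed to SNAP-549-labelled MS2 coat protein in doubling steps from 0.7 or 1.5 nM up to 3 µM, without and then with constant ligand. The buffer held 100 mM Tris-HCl pH 7.5, 80 mM KCl, 4 mM MgCl2, BSA, DTT, yeast tRNA and Tween-20. Apparent Kd values are medians of filtered per-cluster binding-curve fits to green signal normalised to red-channel RNA signal and control-cluster median Fmax.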

[1] = designed as: OFF switch for flavin mononucleotide, no ligand
[2] = ligand present: flavin mononucleotide, designed as: OFF switch for flavin mononucleotide
[3] = designed as: ON switch for flavin mononucleotide, no ligand
[4] = ligand present: flavin mononucleotide, designed as: ON switch for flavin mononucleotide

Sequence | apparent Kd [1] [nM] | apparent Kd [2] [nM] | apparent Kd [3] [nM] | apparent Kd [4] [nM]
AUGAGGUCAGGAUAUGCAUGGCGGGACUUGCGUCGUGGCGUGGAGAAGGGACAUGAGGAUCACCCAUGUGGAGG | 108 | 88.3 |  | 
GUGAAACAUGAGGAUCACCCAUGUGAGGAUAUGUUUUAGUACUGGAGACAGUACAUCUAUAGAAGGCACAAUGG | 68.2 | 89.1 |  | 
UUAAUGUCAGGAUAUCUUAGGUGGGUGCGAAGAUUCAUUUUGGAGAAGGGACAUGAGGAUCACCCAUGUACCUU | 18.7 | 19.5 |  | 
CGUGACGACAUAGGAUAUUGUUACAUGAGGAUCACCCAUGUCAACCAUUUAUCUCAAAUUGUUGACAAGAAGGAUGUGGUCACG |  |  | 32.6 | 11.6
UUAAAUCAUGUAGGAUAUGCAUGGCGAAGCUACGCAGAAGGACAUGAGGAUCACCCAUGUGCUAGCUACCGAGUUCGGUGGCAA | 71.3 | 283 |  | 
GGUGGACAUGAGGAUCACCCAUGUGAGGAUAUCGGCUGGUACGUGGUGGCUGGCAUCUCGAGAAGGCACAUAGU | 80.1 | 202 |  | 
CUUUUACAUGAGGAUCACCCAUGUUAUGGCGGGUCAGGAUAUAGAUCGGAUGCGUUCUGUCUAGAAGGGACAUGUU |  |  | 52.2 | 33.4
AAAACGGUAGGAUAUACAGUCCGUUGUCGAAUGAUGAAAAGACAUGAGGAUCACCCAUGUAGAAGGACCGAAAA | 54.8 | 125 |  | 
GAGCGCUGUCAAGGAUAUCCGAAAAGAAAAUAAGGAGAAGGUGACAUGAGGAUCACCCAUGUGCACUGGGUGGACGCGCGCUCC | 459 | 256 |  | 
AUCUUGAGAGGAUAUACAUGAGGAUCACCCAUGUUGCUAACACCAUGAGCUCAUUUACGUAGAAGGCUCAUUUG | 18 | 18.6 |  | 
UUCAGCUCGUCAGGAUAUACGUCACUGCGUCAGCAGUGUGGUAAGAUCACAUGAGGAUCACCCAUGUAGAAGGGACGAGCUGAU | 13.7 | 235 |  | 
UUCCUGUCAGGAUAUGACUAGAUGCACGAAAGUGUGUUUACUUAGAAGGGACAUGAGGAUCACCCAUGUAGUCC | 35.9 | 33.3 |  | 
GAGUGACAUGAGGAUCACCCAUGUGAGGAUAUCGGACGGACCAAAUUAACAACAAACGCGAGAAGGCACAUCGG | 76.4 | 79.5 |  | 
UUACUACAUGAGGAUCACCCAUGUCAGGAUAUUGUCUAUACUUUGGAAUAUGUGUCGAUAAGAAGGGACUAUAU | 18.9 | 21.5 |  | 
AAUUAACUCACAGGAUAUAGCAGAGGUCGAGUGAACUUACAGGCGACUAGGCUAGAAGGGUGACCACAUGAGGAUCACCCAUGU |  |  | 834 | 117
GGCUGGCAGCUAGGAUAUGGGCGGUCACAUGAGGAUCACCCAUGUCAACAUCAAAACCAGAUUAACCAGAAGGAGCUGCGGGCU |  |  | 51.8 | 796
AAACAUGUCCGAGGAUAUCUGGAAACAUUUUCAAGAGAAGGCGGACAUGAGGAUCACCCAUGUCUCUCCUCAUCAACUAUAAAU | 8.24 | 60.6 |  | 
UCUUGUGUUGAGGAUAUGCGCCGGCUCGCUGGCGCAGAAGGCGGCACAUGAGGAUCACCCAUGUCAGUUCGCGU | 326 | 78 |  | 
UAGCUUGACGCAGGAUAUCCAAGGCUGAAAUGAGGAGAAGGGCGCCAAACAUGAGGAUCACCCAUGUAUUAUGCAGGGUCCUCA | 362 | 180 |  | 
UGCUACGGAGGAUAUACAUGAGGAUCACCCAUGUGAUAUAUUAUGCCGAGAGGCUAGUGUAGAAGGCCGUAGCU | 67 | 576 |  | 
GUAAUACAUGAGGAUCACCCAUGUCAAUGUAGUCGAGGAUAUGGGUAGCUAUGAGGCUUACUAGAAGGCGACGAGC |  |  | 210 | 39.3

Sequence | apparent Kd [1] [nM] | apparent Kd [2] [nM] | apparent Kd [3] [nM] | apparent Kd [4] [nM]
GUGGUCAGACAUGAGGAUCACCCAUGUGGAAUAAAUAAGGAAUAGGAUAUGGAAUAUAGGAUAUACCAGAAGGGUUGGUUGGUG |  |  | 98.4 | 114
UGACUGAAGCAAGGAUAUUGAAAAGUUAACGUACAAGAAGGUGCUGUUUAUGUCUCUUUACAUGAGGAUCACCCAUGUUUUUAU |  |  | 36.7 | 23.2
CACUCAGGCACAUGAGGAUCACCCAUGUCCCGGAAGCCGAGACAGGAUAUGUGCCUCGAAUGUGCACAGAAGGGUCUACUAUGU |  |  | 374 | 264
AUGGUGCAGGUACAGGAUAUGUUGCUCGUAACAUGAGGAUCACCCAUGUACCUAUGAGAUUAAAUGCAGAAGGGUGCACACCACG |  |  | 784 | 62.7
GGGUGACAUGAGGAUCACCCAUGUCAGGAUAUGGGCUCGGGCUCGAAAGGGCUCGGGCUCAGAAGGGACUGCCC | 56 | 170 |  | 
CUUUUGUGAGGAUAUCAGGUGUGCUAGCGUACUGGUACAUCUGAGAAGGCACAUGAGGAUCACCCAUGUUUCUA | 84.9 | 74.2 |  | 
CCGAGGCUAGGAUAUUGACGAUAAUACAUGAGGAUCACCCAUGUGAGUCGUGUAUGCGCGCAAGAAGGAGUAAUAA | 14 | 17.6 |  | 
UAUAAAAUUAUAGGAUAUCGAUAUCAAAGAUAUCGAGAAGGGUGAAUAUAAUAUUAUCUGUACAUGAGGAUCACCCAUGUUUAU |  |  | 276 | 87.2
CCAGGCUUCGAGAAGGACAUGAGGAUCACCCAUGUGCGUGUGAAGCAGCCGUGAGGCUGCAUCAUGUAGGAUAUCGGAGUCUGC | 77.2 | 538 |  | 
UGAAAUCAUGUAGGAUAUGCAUGGCGAAGCUACGCAGAAGGACAUGAGGAUCACCCAUGUUAUAGCUACCCAGUUCGGUGGCAG | 46.2 | 174 |  | 
GGCCAAGUCGAGAAGGCCGGUAGACAUGAGGAUCACCCAUGUAGUGCGUGGAGGAUAUUGAAUGGGUGGCGUAGGACCUGCGUU |  |  | 106 | 18.6
CUCUUGUUAGGAUAUCAAACCAGUGACGGAACCACUGGAAGUGAGAAGGGACAUGAGGAUCACCCAUGUAAGAA | 55.6 | 113 |  | 
GCACUGGAUGUAGGAUAUCAGGACGAUAAGUCCUGAGAAGGACAUGAGGAUCACCCAUGUGAUUAUACCAGUGCAAAUAAUAUA | 30.7 | 274 |  | 
UGUUGGAGCGAGAAGGGACGAUGGGAAGCUGUAAGCUGGCACUGUAGACAUGAGGAUCACCCAUGUCAGGAUAUUGCCGAACUA | 5.98 | 10.2 |  | 
ACUAUACGAGGAUAUGCUGUCAGUACUCCGGAGUUAGUUUGACAUGAGGAUCACCCAUGUAGAAGGCGUUUACU | 40 | 30.3 |  | 
AAACGCGUAGGAUAUACAUGAGGAUCACCCAUGUAUUGGGCUGUUGAUCUUCCUAAGGGUAGAAGGACGGGCAC | 68.1 | 119 |  | 
CAAUCGGCACAGAAGGGUGACAUGAGGAUCACCCAUGUAGCGUGGCACUCAGGAGGAGCCACGCCACAGGAUAUGUGCCAGCAC |  |  | 50.5 | 53.8
GCCAUCGCAUGAGGAUAUGCUCCCGUUUCGGGAGCAGAAGGCAUGUCAUAAGACAUGAGGAUCACCCAUGUGGUAAAGAUGGCA |  |  | 237 | 10.3
CCCGUGUGUUAAGGAUAUGGCAGGCGCGUUGAACCAGAAGGUAGCACAUGAGGAUCACCCAUGUGAAUGCUCACGAAUCGAGCG | 31.3 | 26.8 |  | 
GUGUACAGAGGAUAUGCACGAGUAGUUACGAAAGUAACUACACAUGAGGAUCACCCAUGUAGAAGGCUGUACAC | 13.2 | 16.9 |  | 
AUCUUGAGAGGAUAUACAUGAGGAUCACCCAUGUUGCUAACACCAUGAGCUCAUUUACGUAGAAGGCUCAUCCG | 17.7 | 17.2 |  | 
